Experimental data published in ChEMBL document CHEMBL4665798, “Novel Human Urate Transporter 1 Inhibitors as Hypouricemic Drug Candidates with Favorable Druggability” (J Med Chem, 2020).
pIC50: −log10 of the molar value.

Columns and labels:
[1] = AUC (0 to t) in Sprague-Dawley rat at 10 mg/kg, po by LC-MS analysis; assay type: ADME, organism-based; set-up: dose 10 mg/kg; conditions: in vivo
Outline: (§1)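 Male Sprague-Dawley rats, two groups, dosed iv or orally; compound in PEG 400/normal saline (70/30, V/V). Oral blood from sinus jugularis at 5 min to 24 h, plasma by centrifugation at 2200 g, stored -20 °C. Plasma with internal standard precipitated by methanol, quantified by LC-MS against spiked blank-plasma standard curves. Mean ± SD, n = 5.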

[2] = Cmax in Sprague-Dawley rat at 10 mg/kg, po by LC-MS analysis; assay type: ADME, organism-based; set-up: route oral, dose 10 mg/kg; conditions: in vivo; outline: as §1
[3] = MRT (0 to infinity) in Sprague-Dawley rat at 10 mg/kg, po by LC-MS analysis; assay type: ADME, organism-based; conditions: in vivo; outline: as §1
[4] = Half-life in Sprague-Dawley rat at 1 mg/kg, iv by LC-MS analysis; assay type: ADME, organism-based; conditions: in vivo
[5] = Half-life in Sprague-Dawley rat at 10 mg/kg, po by LC-MS analysis; assay type: ADME, organism-based; conditions: in vivo; outline: as §1
[6] = test system: Mus musculus; assay: Hypouricemic activity in Kunming mouse model of xanthine/potassium oxonate-induced acute hyperuricemia assessed as decrease in serum uric acid level at 2 mg/kg administered 3 hrs prior to xanthine/potassium oxonate and measured after 6 hrs relative to control; assay type: functional; set-up: scale not given: the % may be the effect or the level left; conditions: time 9 hrs
Outline: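 Male Kunming mice, hyperuricemia induced by intragastric xanthine plus subcutaneous potassium oxonate (0.2 mL each). […] Groups: normal vehicle, untreated model, active control, test. Serum uric acid measured. Decrease ratio = (model SUA − compound SUA)/(model SUA − vehicle SUA).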

[7] = AUC (0 to infinity) in Sprague-Dawley rat at 10 mg/kg, po by LC-MS analysis; assay type: ADME, organism-based; set-up: time infinity, route oral, dose 10 mg/kg; conditions: in vivo; outline: as §1
[8] = Tmax in Sprague-Dawley rat at 10 mg/kg, po by LC-MS analysis; assay type: ADME, organism-based; conditions: in vivo; outline: as §1
[9] = AUC (0 to t) in male Kunming mouse at 50 mg/kg, po by LC-MS/MS analysis; assay type: ADME, organism-based; set-up: dose 50 mg/kg; conditions: in vivo
Outline: (§2)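 Male Kunming mice, ten in total, split into five groups; single oral dose in PEG 400/normal saline (70/30, v/v). Blood taken from submandibular or saphenous vein into K2EDTA tubes at 0.25, 0.5, 1, 2, 4, 8, 24, 48, 72 h. Plasma spun at about 4 °C and kept at -70 °C. Acetonitrile precipitation with dexamethasone internal standard, then LC-MS/MS against plasma standard curves.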

[10] = AUC (0 to infinity) in male Kunming mouse at 50 mg/kg, po by LC-MS/MS analysis; assay type: ADME, organism-based; set-up: route oral, time infinity, dose 50 mg/kg; conditions: in vivo; outline: as §2
[11] = species: Rattus norvegicus; assay: Hypouricemic activity in rat model of xanthine/potassium oxonate-induced acute hyperuricemia assessed as decrease in serum uric acid level relative to control; assay type: functional; set-up: scale not given: the % may be the effect or the level left
[12] = Tmax in male Kunming mouse at 50 mg/kg, po by LC-MS/MS analysis; assay type: ADME, organism-based; conditions: in vivo; outline: as §2
[13] = Half-life in Sprague-Dawley rat at 20 mg/kg, po by LC-MS analysis; assay type: ADME, organism-based; conditions: in vivo
[14] = AUC (0 to infinity) in Sprague-Dawley rat at 20 mg/kg, po by LC-MS analysis; assay type: ADME, organism-based; set-up: route oral, time infinity, dose 20 mg/kg; conditions: in vivo
[15] = AUC (0 to t) in male Kunming mouse at 500 mg/kg, po by LC-MS/MS analysis; assay type: ADME, organism-based; set-up: dose 500 mg/kg; conditions: in vivo
Outline: (§3)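 Male Kunming mice given oral compound in PEG 400/normal saline (70/30, V/V). Blood from submandibular or saphenous vein into K2EDTA tubes at 0.25 to 72 h. Plasma spun at 3200g near 4 °C, kept -70 °C, precipitated with acetonitrile plus dexamethasone internal standard. Quantified by LC-MS/MS against spiked blank-plasma standard curves.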

[16] = Half-life in male Kunming mouse at 2 mg/kg, po by LC-MS/MS analysis; assay type: ADME, organism-based; conditions: in vivo; outline: as §2
[17] = Tmax in male Kunming mouse at 2 mg/kg, po by LC-MS/MS analysis; assay type: ADME, organism-based; conditions: in vivo; outline: as §2
[18] = target: Voltage-gated inwardly rectifying potassium channel KCNH2 (Homo sapiens, UniProt Q12809); assay: Inhibition of human ERG expressed in HEK293 cells at -80 mV holding potential by whole cell voltage patch clamp assay; assay type: cell-based
Sequence of Voltage-gated inwardly rectifying potassium channel KCNH2 (Q12809 whole entry): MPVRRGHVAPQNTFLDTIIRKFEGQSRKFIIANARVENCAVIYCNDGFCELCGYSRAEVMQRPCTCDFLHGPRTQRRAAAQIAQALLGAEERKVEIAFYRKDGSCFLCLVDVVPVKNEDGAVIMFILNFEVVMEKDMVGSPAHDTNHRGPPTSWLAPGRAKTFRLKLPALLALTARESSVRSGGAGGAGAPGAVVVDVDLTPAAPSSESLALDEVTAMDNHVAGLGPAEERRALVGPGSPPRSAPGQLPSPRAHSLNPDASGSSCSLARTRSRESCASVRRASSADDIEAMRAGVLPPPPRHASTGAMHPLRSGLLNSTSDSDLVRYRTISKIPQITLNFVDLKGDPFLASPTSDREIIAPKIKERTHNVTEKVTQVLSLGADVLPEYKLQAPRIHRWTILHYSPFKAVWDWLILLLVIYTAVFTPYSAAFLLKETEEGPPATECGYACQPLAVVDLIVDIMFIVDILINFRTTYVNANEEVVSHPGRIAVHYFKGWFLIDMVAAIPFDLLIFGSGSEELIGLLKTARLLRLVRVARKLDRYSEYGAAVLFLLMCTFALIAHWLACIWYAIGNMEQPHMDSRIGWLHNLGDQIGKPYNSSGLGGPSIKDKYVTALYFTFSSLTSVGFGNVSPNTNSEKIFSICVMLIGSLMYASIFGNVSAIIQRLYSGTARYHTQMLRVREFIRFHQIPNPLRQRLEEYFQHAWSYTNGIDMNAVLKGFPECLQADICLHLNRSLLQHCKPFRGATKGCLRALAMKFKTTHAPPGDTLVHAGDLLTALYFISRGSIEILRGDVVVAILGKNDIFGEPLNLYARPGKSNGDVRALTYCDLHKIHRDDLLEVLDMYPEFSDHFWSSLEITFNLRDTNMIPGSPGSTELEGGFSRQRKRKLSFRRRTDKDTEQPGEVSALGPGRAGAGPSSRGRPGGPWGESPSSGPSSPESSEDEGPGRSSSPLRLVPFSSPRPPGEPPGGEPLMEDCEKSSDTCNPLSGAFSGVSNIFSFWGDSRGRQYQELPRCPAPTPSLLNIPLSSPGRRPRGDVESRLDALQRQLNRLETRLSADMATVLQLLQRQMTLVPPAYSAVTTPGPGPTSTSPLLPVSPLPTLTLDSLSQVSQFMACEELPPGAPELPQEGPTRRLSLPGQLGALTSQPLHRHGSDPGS
Outline: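 Manual patch clamp on HEK293 cells stably expressing hERG, cultured at least 24 h at 37 °C, 5% CO2. Pipettes 3–5 MΩ. Current stabilized 3 min with vehicle before compound. Compound kept on until peak tail current stable (<5% change) for ~5 sweeps. Cisapride monohydrate used as reference.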

[19] = MRT (0 to infinity) in Sprague-Dawley rat at 20 mg/kg, po by LC-MS analysis; assay type: ADME, organism-based; conditions: in vivo
[20] = Tmax in Sprague-Dawley rat at 20 mg/kg, po by LC-MS analysis; assay type: ADME, organism-based; conditions: in vivo
[21] = Cmax in male Kunming mouse at 500 mg/kg, po by LC-MS/MS analysis; assay type: ADME, organism-based; set-up: route oral, dose 500 mg/kg; conditions: in vivo; outline: as §3
[22] = Oral bioavailability in Sprague-Dawley rat at 20 mg/kg by LC-MS analysis; assay type: ADME, organism-based; conditions: in vivo
[23] = AUC (0 to infinity) in male Kunming mouse at 500 mg/kg, po by LC-MS/MS analysis; assay type: ADME, organism-based; set-up: time infinity, route oral, dose 500 mg/kg; conditions: in vivo; outline: as §3
[24] = Half-life in male Kunming mouse at 500 mg/kg, po by LC-MS/MS analysis; assay type: ADME, organism-based; conditions: in vivo; outline: as §3
[25] = AUC (0 to t) in Sprague-Dawley rat at 20 mg/kg, po by LC-MS analysis; assay type: ADME, organism-based; set-up: dose 20 mg/kg; conditions: in vivo
[26] = Cmax in Sprague-Dawley rat at 20 mg/kg, po by LC-MS analysis; assay type: ADME, organism-based; set-up: route oral, dose 20 mg/kg; conditions: in vivo
[27] = MRT (0 to infinity) in male Kunming mouse at 50 mg/kg, po by LC-MS/MS analysis; assay type: ADME, organism-based; conditions: in vivo; outline: as §2
[28] = AUC (0 to infinity) in male Kunming mouse at 2 mg/kg, po by LC-MS/MS analysis; assay type: ADME, organism-based; set-up: time infinity, route oral, dose 2 mg/kg; conditions: in vivo; outline: as §2
[29] = Cmax in male Kunming mouse at 2 mg/kg, po by LC-MS/MS analysis; assay type: ADME, organism-based; set-up: route oral, dose 2 mg/kg; conditions: in vivo; outline: as §2
[30] = Half-life in male Kunming mouse at 50 mg/kg, po by LC-MS/MS analysis; assay type: ADME, organism-based; conditions: in vivo; outline: as §2
[31] = Tmax in male Kunming mouse at 500 mg/kg, po by LC-MS/MS analysis; assay type: ADME, organism-based; conditions: in vivo; outline: as §3

## O=C(CSc1nnc(Br)n1-c1ccc(C2CC2)c2ccccc12)NS(=O)(=O)c1ccc(Br)cc1
[1]
  AUC(0-t): 19.4 µg·h/mL
[2]
  Cmax: 3400 ng/mL
[3]
  MRT inf: 5.6 h
[4]
  half-life: 5 h
[5]
  half-life: 3.4 h
[6]
  Activity: 97.84%
[7]
  AUC(0-inf): 19.6 µg·h/mL
[8]
  Tmax: 1.8 h

## CC(Sc1nc2ncccc2n1-c1ccc(C2CC2)c2ccccc12)C(=O)O (racemic)
[9]
  AUC(0-t): 335 µg·h/mL
[10]
  AUC(0-inf): 335 µg·h/mL
[11]
  Activity: 83.96%
[12]
  Tmax: 1.67 h
[13]
  half-life: 3.4 h
[14]
  AUC(0-inf): 88.8 µg·h/mL
[15]
  AUC(0-t): 2960 µg·h/mL
[16]
  half-life: 4.24 h
[17]
  Tmax: 0.5 h
[18]
  pIC50: < 4.52
[19]
  MRT inf: 5.3 h
[20]
  Tmax: 2 h
[21]
  Cmax: 149000 ng/mL
[22]
  bioavailability: 76.3%
[23]
  AUC(0-inf): 2960 µg·h/mL
[4]
  half-life: 3.1 h
[24]
  half-life: 3.9 h
[6]
  Activity: 92.89%
[25]
  AUC(0-t): 53.2 µg·h/mL
[26]
  Cmax: 15500 ng/mL
[27]
  MRT inf: 6.16 h
[28]
  AUC(0-inf): 13 µg·h/mL
[29]
  Cmax: 2080 ng/mL
[30]
  half-life: 7.06 h
[31]
  Tmax: 18.7 h
